Assay results from ChEMBL document CHEMBL1125286, “Zatosetron, a potent, selective, and long-acting 5HT3 receptor antagonist: synthesis and structure-activity relationships” (J Med Chem, 1992).

What was measured:
[1] = molecular target: T1, Serotonin 3 (5-HT3) receptor (Rattus norvegicus) (UniProt P35563+Q9JJ16); test: 5-hydroxytryptamine 3 receptor antagonistic activity measured by inhibition of 5-HT-induced bradycardia (iv administration 10 ug/kg dose in urethane-anesthetized rats); format: functional, organism-based
Method in brief: (§1)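 Urethane-anesthetized rats. First 5HT challenge 30 μg/kg iv gives a transient bradycardia. Once heart rate is back at steady state (≤5 min), test compound or saline goes in via the femoral vein. 5HT 30 μg/kg iv is repeated 15 min later. % inhibition is the difference between first and second bradycardia at peak, each animal its own control. Means ± SEM, groups of 3–16 rats.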

[2] = molecular target: T1, Serotonin 3 (5-HT3) receptor (Rattus norvegicus); test: 5-hydroxytryptamine 3 receptor antagonistic activity was measured by the inhibition of 5H+ T-induced bradycardia after iv administration of 3 ug/kg dose in urethane-anesthetized rats; format: functional, organism-based
Method in brief: (§2)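 Urethane-anesthetized rats; antagonist or saline given iv via femoral vein after heart rate settled (≤5 min) from an initial 5HT challenge (30 µg/kg iv). 5HT was given again 15 min later. Peak bradycardia measured, each rat its own control; % inhibition = difference between first and second responses. Groups of 3–16 rats, means ± SEM.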

[3] = molecular target: T1, Serotonin 3 (5-HT3) receptor (Rattus norvegicus); test: 5-hydroxytryptamine 3 receptor antagonistic activity as inhibition of 5-HT-induced bradycardia after iv administration of 100 ug/kg dose in urethane-anesthetized rats; format: functional, organism-based; method in brief: as §1
[4] = molecular target: T1, Serotonin 3 (5-HT3) receptor (Rattus norvegicus); test: 5-hydroxytryptamine 3 receptor antagonistic activity was measured by the inhibition of 5H+ T-induced bradycardia after iv administration of 1000 ug/kgetized rats; format: functional, organism-based; method in brief: as §1
[5] = molecular target: T1, Serotonin 3 (5-HT3) receptor (Rattus norvegicus); test: 5-hydroxytryptamine 3 receptor antagonistic activity was measured by the inhibition of 5-HT-induced bradycardia after iv administration of 1000 ug/kg dose in urethane-anesthetized rats; format: functional, organism-based; method in brief: as §1
[6] = molecular target: T1, Serotonin 3 (5-HT3) receptor (Rattus norvegicus); test: Inhibition of 5-HT-induced bradycardia by 5-hydroxytryptamine 3+; format: functional
[7] = molecular target: T1, Serotonin 3 (5-HT3) receptor (Rattus norvegicus); test: Compound was tested for the inhibition of 5-HT-induced bradycardia after peroral administration in urethane-anesthetized rats
[8] = molecular target: T1, Serotonin 3 (5-HT3) receptor (Rattus norvegicus); test: Compound was tested for the inhibition of 5-HT-induced bradycardia after peroral administration of 1 mg/kg at 3 hours in urethane-anesthetized rats; format: functional, organism-based; design: dose 1 mg/kg; settings: at 1 mg/kg
Method in brief: (§3)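 Duration study: antagonist or vehicle gavaged to conscious fasted rats (5 mL/kg). Rats were urethane-anesthetized and surgically prepared, then challenged with 5HT 0.03 mg/kg iv at the stated time after dosing. Vehicle-treated rats served as controls. Peak inhibition of bradycardia recorded in groups of 3–11, means ± SEM.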

[9] = molecular target: T1, Serotonin 3 (5-HT3) receptor (Rattus norvegicus); test: 5-hydroxytryptamine 3 receptor antagonistic activity was measured by the inhibition of 5H+ T-induced bradycardia after po administration of 1000 ug/kg dose in urethane-anesthetized rats; format: functional, organism-based
Method in brief: (§4)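 Fasted rats dosed by gavage (5 mL/kg) with compound or distilled-water vehicle. Urethane anesthesia and surgical preparation 15–20 min before challenge. 5HT 0.03 mg/kg iv given 1 h after dosing. Peak bradycardia is compared with vehicle-treated controls. Means ± SEM, groups of 3–11 rats.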

[10] = molecular target: T1, Serotonin 3 (5-HT3) receptor (Rattus norvegicus); test: Compound was tested for the inhibition of 5-HT-induced bradycardia after peroral administration of 1 mg/kg at 1 hour in urethane-anesthetized rats; format: functional, organism-based; design: dose 1 mg/kg; settings: at 1 mg/kg; method in brief: as §3
[11] = molecular target: T1, Serotonin 3 (5-HT3) receptor (Rattus norvegicus); test: Compound was tested for the inhibition of 5-HT-induced bradycardia after peroral administration of 1 mg/kg at 0.5 hours in urethane-anesthetized rats; format: functional, organism-based; design: dose 1 mg/kg; settings: at 1 mg/kg; method in brief: as §3
[12] = molecular target: T1, Serotonin 3 (5-HT3) receptor (Rattus norvegicus); test: 5-hydroxytryptamine 3 receptor antagonistic activity was measured by the inhibition of 5H+ T-induced bradycardia after po administration of 100 ug/kg dose in urethane-anesthetized rats; format: functional, organism-based; method in brief: as §4
[13] = molecular target: T1, Serotonin 3 (5-HT3) receptor (Rattus norvegicus); test: 5-hydroxytryptamine 3 receptor antagonistic activity was measured by the inhibition of 5H+ T-induced bradycardia after po administration of 300 ug/kg dose in urethane-anesthetized rats; format: functional, organism-based; method in brief: as §4
[14] = molecular target: T1, Serotonin 3 (5-HT3) receptor (Rattus norvegicus); test: 5-hydroxytryptamine 3 receptor antagonistic activity was measured by the inhibition of 5H+ T-induced bradycardia after po administration of 30 ug/kg dose in urethane-anesthetized rats; format: functional, organism-based; method in brief: as §4
[15] = molecular target: T1, Serotonin 3 (5-HT3) receptor (Rattus norvegicus); test: Compound was tested for the inhibition of 5-HT-induced bradycardia after peroral administration of 100 ug/kg dose in urethane-anesthetized rats; format: functional, organism-based
Method in brief: (§5)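 Fasted rats gavaged (5 mL/kg) with antagonist or vehicle (distilled water). Urethane anesthesia and surgical preparation followed, 15–20 min before 5HT challenge. 5HT 30 µg/kg iv given 1 h after dosing, with vehicle-treated rats as controls. Peak % inhibition of bradycardia in groups of 3–11, means ± SEM.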

[16] = molecular target: T1, Serotonin 3 (5-HT3) receptor (Rattus norvegicus); test: Compound was tested for the inhibition of 5-HT-induced bradycardia after peroral administration of 0.3 mg/kg at 6 hours in urethane-anesthetized rats; format: functional, organism-based; design: dose 0.3 mg/kg; settings: at 0.3 mg/kg
Method in brief: (§6)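 Duration study. Antagonist or vehicle is given by oral gavage to conscious rats. Rats are then urethane-anesthetized, surgically prepared and challenged with 5HT 0.03 mg/kg iv at the stated time after dosing. Peak inhibition of bradycardia is measured against vehicle-treated controls. Means ± SEM, groups of 3–11 rats.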

[17] = molecular target: T1, Serotonin 3 (5-HT3) receptor (Rattus norvegicus); test: Compound was tested for the inhibition of 5-HT-induced bradycardia after intravenous administration of 1 ug/kg dose in urethane-anesthetized rats; format: functional, organism-based; method in brief: as §2
[18] = molecular target: T1, Serotonin 3 (5-HT3) receptor (Rattus norvegicus); test: Compound was tested for the inhibition of 5-HT-induced bradycardia after peroral administration of 0.3 mg/kg at 0.5 hours in urethane-anesthetized rats; format: functional, organism-based; design: dose 0.3 mg/kg; settings: at 0.3 mg/kg; method in brief: as §6
[19] = molecular target: T1, Serotonin 3 (5-HT3) receptor (Rattus norvegicus); test: Compound was tested for the inhibition of 5-HT-induced bradycardia after peroral administration of 0.3 mg/kg at 3 hours in urethane-anesthetized rats; format: functional, organism-based; design: dose 0.3 mg/kg; settings: at 0.3 mg/kg; method in brief: as §6
[20] = molecular target: T1, Serotonin 3 (5-HT3) receptor (Rattus norvegicus); test: Compound was tested for the inhibition of 5-HT-induced bradycardia after peroral administration of 1000 ug/kg dose in urethane-anesthetized rats; format: functional, organism-based; method in brief: as §5
[21] = molecular target: T1, Serotonin 3 (5-HT3) receptor (Rattus norvegicus); test: Compound was tested for the inhibition of 5-HT-induced bradycardia after peroral administration of 0.3 mg/kg at 1 hour in urethane-anesthetized rats; format: functional, organism-based; design: dose 0.3 mg/kg; settings: at 0.3 mg/kg; method in brief: as §6
[22] = molecular target: T1, Serotonin 3 (5-HT3) receptor (Rattus norvegicus); test: Compound was tested for the inhibition of 5-HT-induced bradycardia after peroral administration of 10 ug/kg dose in urethane-anesthetized rats; format: functional, organism-based; method in brief: as §5
[23] = molecular target: T1, Serotonin 3 (5-HT3) receptor (Rattus norvegicus); test: Compound was tested for the inhibition of 5-HT-induced bradycardia after peroral administration of 0.03 mg/kg dose in urethane-anesthetized rats at 16 hour; format: functional, organism-based; design: dose 0.03 mg/kg; method in brief: as §3
[24] = tested on: Serotonin 3 receptor (Cavia porcellus); test: In vitro binding affinity was measured for 5-hydroxytryptamine 3 receptor in the guinea pig ileum.
[25] = molecular target: T1, Serotonin 3 (5-HT3) receptor (Rattus norvegicus); test: Compound was tested for the inhibition of 5-HT-induced bradycardia after peroral administration of 3 ug/kg dose in urethane-anesthetized rats; format: functional, organism-based; method in brief: as §5
[26] = molecular target: T1, Serotonin 3 (5-HT3) receptor (Rattus norvegicus); test: Compound was tested for the inhibition of 5-HT-induced bradycardia after peroral administration of 0.03 mg/kg dose in urethane-anesthetized rats at 3 hour; format: functional, organism-based; design: dose 0.03 mg/kg; method in brief: as §3
[27] = molecular target: T1, Serotonin 3 (5-HT3) receptor (Rattus norvegicus); test: Compound was tested for the inhibition of 5-HT-induced bradycardia after peroral administration of 30 ug/kg dose in urethane-anesthetized rats; format: functional, organism-based; method in brief: as §5
[28] = molecular target: T1, Serotonin 3 (5-HT3) receptor (Rattus norvegicus); test: Compound was tested for the inhibition of 5-HT-induced bradycardia after peroral administration of 0.03 mg/kg dose in urethane-anesthetized rats at 0.05 hour; format: functional, organism-based; design: dose 0.03 mg/kg; settings: in the assay text read “0.5 hour” for “0.05 hour”; method in brief: as §3
[29] = molecular target: T1, Serotonin 3 (5-HT3) receptor (Rattus norvegicus); test: Compound was tested for the inhibition of 5-HT-induced bradycardia after intravenous administration of 0.3 ug/kg dose in urethane-anesthetized rats; format: functional, organism-based; method in brief: as §2
[30] = molecular target: T1, Serotonin 3 (5-HT3) receptor (Rattus norvegicus); test: Compound was tested for the inhibition of 5-HT-induced bradycardia after peroral administration of 0.03 mg/kg dose in urethane-anesthetized rats at 6 hour; format: functional, organism-based; design: dose 0.03 mg/kg; method in brief: as §3
[31] = molecular target: T1, Serotonin 3 (5-HT3) receptor (Rattus norvegicus); test: Compound was tested for the inhibition of 5-HT-induced bradycardia after peroral administration of 0.03 mg/kg dose in urethane-anesthetized rats at 1 hour; format: functional, organism-based; design: dose 0.03 mg/kg; method in brief: as §3
[32] = molecular target: T1, Serotonin 3 (5-HT3) receptor (Rattus norvegicus); test: Compound was tested for the inhibition of 5-HT-induced bradycardia after intravenous administration of 30 ug/kg dose in urethane-anesthetized rats; format: functional, organism-based; method in brief: as §1

CN1C2CCC1CC(NC(=O)c1ccc(Cl)c3c1OC(C)(C)C3)C2 (stereo not given)
inhibition [1]: 1.9%

CN1C2CCC1CC(NC(=O)c1cc(Br)cc3c1OC(C)(C)C3)C2 (stereo not given)
inhibition [2]: 15.9%
inhibition [1]: 68.7%

CN1C2CCC1CC(OC(=O)c1cccc3oc4ccccc4c13)C2 (stereo not given)
inhibition [1]: 0%
inhibition [3]: 12.4%
inhibition [4]: 66.3%

CN1[C@@H]2CC[C@H]1C[C@@H](NC(=O)c1cc(Cl)cc3c1OC(C)(C)C3)C2 (stereo in doubt; 50)
inhibition [2]: 25.9%
inhibition [1]: 67.1%

Cc1coc2c(C(=O)OC3CC4CCC(C3)N4C)cccc12 (stereo not given)
inhibition [1]: 7.7%

CN1C2CCC1CC(OC(=O)c1ccc(OC(F)(F)F)cc1)C2 (stereo not given)
inhibition [5]: 4.7%

CN1C2CCC1CC(NC(=O)c1cc(F)cc3c1OC(C)(C)C3)C2 (stereo not given)
inhibition [1]: 71.7%

CN1C2CCC1CC(NC(=O)c1ccc3c(c1)OC(C)(C)C3)C2 (stereo not given)
inhibition [1]: 0%

COc1cc2c(c(C(=O)NC3CC4CCC(C3)N4C)c1)OC(C)(C)C2 (stereo not given)
inhibition [1]: 2.9%

CN1C2CCC1CC(NC(=O)c1cccc3c1OC(C)(C)C3)C2 (stereo not given)
inhibition [2]: 13.7%
inhibition [1]: 47.5%

CC1Cc2cc(F)cc(C(=O)OC3CC4CCC(C3)N4C)c2O1 (stereo not given)
inhibition [1]: 32.2%

Cc1nccn1CC1CCc2c(c3ccccc3n2C)C1=O (stereo not given)
ED50 [6]: 3.3 µg/kg
ED50 [7]: 316 µg/kg
inhibition [8]: 6.5%
inhibition [9]: 73.4%
inhibition [10]: 73.4%
inhibition [11]: 74.3%
inhibition [12]: 18.2%
inhibition [13]: 55.1%
inhibition [14]: 0.3%

CN1C2CCC1CC(OC(=O)c1cccc3c1OCC3)C2 (stereo not given)
inhibition [1]: 27%
inhibition [3]: 51.2%

CN1C2CCC1CC(NC(=O)c1ccc3c(c1)CC(C)(C)O3)C2 (stereo not given)
inhibition [1]: 16.7%

CN1[C@@H]2CC[C@H]1C[C@@H](OC(=O)c1cc(Cl)cc(Cl)c1)C2
inhibition [1]: 9.7%
inhibition [3]: 71.4%

CN1C2CCC1CC(NC(=O)c1cc(O)cc3c1OC(C)(C)C3)C2 (stereo not given)
inhibition [1]: 54.7%

CN1[C@@H]2CC[C@H]1C[C@@H](OC(=O)c1c[nH]c3ccccc13)C2
inhibition [2]: 54.2%
inhibition [15]: 39.8%
inhibition [16]: 17.4%
ED50 [6]: 3.1 µg/kg
ED50 [7]: 127 µg/kg
inhibition [17]: 20.1%
inhibition [18]: 86.6%
inhibition [19]: 65.2%
inhibition [20]: 85%
inhibition [3]: 70.6%
inhibition [21]: 77.4%
inhibition [22]: 0.1%

CN1[C@@H]2CC[C@H]1C[C@@H](NC(=O)c1cc(Cl)cc3c1OC(C)(C)C3)C2 (stereo in doubt)
inhibition [2]: 84.4%
ED50 [6]: 0.9 µg/kg
inhibition [23]: 0%
ED50 [7]: 9.2 µg/kg
-Log KB [24]: 8.78
inhibition [17]: 66.2%
inhibition [25]: 19.1%
inhibition [26]: 61.1%
inhibition [27]: 77.6%
inhibition [28]: 86.4%
inhibition [29]: 10.8%
inhibition [30]: 81.4%
inhibition [31]: 77.6%
inhibition [22]: 57.1%

CC1Oc2c(C(=O)OC3CC4CCC(C3)N4C)cccc2C1C (stereo in doubt; 26)
inhibition [2]: 1.8%
inhibition [1]: 29.9%
inhibition [32]: 78.7%
